From ChEMBL document CHEMBL1135801, “Synthesis, structure, and activity of diclofenac analogues as transthyretin amyloid fibril formation inhibitors” (J Med Chem, 2002) come the findings set out here.

A value given as a limit tells only on which side of the number the result lay.

Experiment [1] has as its target Transthyretin (Homo sapiens) (UniProt P02766). Put plainly: Inhibition of V30M TTR fibril formation at OD400. Type of experiment: functional. The method, boiled down:
(§1)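 Stagnant fibril formation assay. TTR at 0.4 mg/mL in 10 mM sodium phosphate, 100 mM KCl, 1 mM EDTA, pH 7.6, was preincubated 30 min at 37 °C with compound added from DMSO stock. Acetate buffer then lowered the pH to 4.2 (wild type) or 5 (V30M, L55P), and samples stood unagitated 72 h at 37 °C. After vortexing, turbidity was read at 400 nm and expressed as percent of the no-inhibitor sample. Triplicates.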

Experiment [2] has the same target. Put plainly: Inhibition of wild type TTR fibril formation at OD400. The class given is functional. The method, boiled down:
as §1

Experiment [3] has the same target. Briefly: Inhibition of L55P TTR fibril formation was measured at OD400. Type of experiment: functional. The method, boiled down: as §1
Experiment [4] can be described thus: Second dissociation constant of the binding of compound to V30M TTR. Type of experiment: functional. The method, boiled down: (§2)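 Isothermal titration calorimetry at pH 7.6 (100 mM phosphate, 100 mM KCl, 1 mM EDTA). A 435 µM ligand solution in this buffer, concentration set by ε280 = 10 400 M-1 cm-1, was titrated into cells holding 21.1 µM wild type, 20.1 µM V30M or 20.0 µM L55P TTR.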

Experiment [5] in a line: First dissociation constant of the binding of compound to V30M TTR. Type of experiment: functional. The method, boiled down:
as §2

In experiment [6] the target is Transthyretin (Homo sapiens) (UniProt P02766). Briefly: First dissociation constant of the binding of compound to L55P TTR. Type of experiment: functional. The method, boiled down: as §2
The target is the same in experiment [7]. Put plainly: First dissociation constant of the binding of compound to wild type TTR. Type of experiment: functional. The method, boiled down:
as §2

Experiment [8] shares this target. Put plainly: Second dissociation constant of the binding of compound to wild type TTR. The class given is functional. The method, boiled down:
as §2

Experiment [9] shares this target. Briefly: Second dissociation constant of the binding of compound to L55P TTR. Type of experiment: functional. The method, boiled down:
as §2

Experiment [10] shares this target. Briefly: (§3) Quaternary structure of the soluble protein after incubation of 3.6 uM of compound. Type of experiment: functional.
Experiment [11] has the same target. The description is as §3. Type of experiment: functional. The source holds these as a separate data set.
For experiment [12] the target is unchanged. The description is as §3. The class given is functional. The source holds these as a separate data set.
Experiment [13] shares this target. Briefly: Quaternary structure of the soluble protein after incubation of 10.8 uM of compound.
Experiment [14] shares this target. Briefly: Quaternary structure of the soluble protein after incubation of 3.6 uM L55P TTR with 10.8 uM of compound. The class given is functional. The method, boiled down:
(§4)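 3.6 µM TTR (wild type, V30M or L55P) was held 72 h with 10.8 µM compound under stagnant fibril formation conditions at the variant's pH maximum. Precipitate was removed by spinning at 14 000 rpm, and the supernatant was analysed by analytical ultracentrifugation to give % tetramer, monomer and aggregate and MW.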

Experiment [15] has the same target. Put plainly: Quaternary structure of the soluble protein after incubation of 3.6 uM wild type TTR with 10.8 uM of compound. The class given is functional. The method, boiled down:
as §4

The target is the same in experiment [16]. Put plainly: Quaternary structure of the soluble protein after incubation of 3.6 uM V30M TTR with 10.8 uM of compound. The class given is functional. The method, boiled down:
as §4

Regarding `O=C(O)c1ccccc1Nc1cc(Cl)cc(Cl)c1`, the values for the Formation in experiment [1], in experiment [2] and in experiment [3] were 30%, 34% and 50%, respectively.
On to `CCc1ccccc1Nc1c(Cl)cccc1Cl`, for which the results for the Formation in [1], in experiment [2] and in [3] were 70%, 82% and 85%, respectively.
Consider `O=C(O)Cc1ccccc1Nc1c(Cl)cccc1Cl`, for which the values for the Kd2 in [4], in experiment [8] and in [9] were 3.9 µM, 1200 nM and 6.18 µM, respectively. Besides, the Formation in [1] amounted to 33%; in [2], 35%; in [3] it was 72%. The Kd1 in [5] was found to be 160 nM; in experiment [6] it was 380 nM; in experiment [7] it was 60 nM.
As for `O=C(O)Cc1ccccc1Nc1c(Cl)cc(C(=O)O)cc1Cl`, the Formation in experiment [1] turned out to be 28%; in experiment [2], 32%; in experiment [3], 45%. The Tetramer in [10] was 95%; in [11] it was more than 95%; in experiment [12], 95%. Moreover, the Monomer in [13] worked out at 5%.
For `CCCc1ccccc1Nc1c(Cl)cccc1Cl`, the Formation stood at 85% in experiment [1], 100% in experiment [2] and 90% in [3].
In the case of `O=C(O)c1ccccc1Nc1c(Cl)cccc1Cl`, the Formation in experiment [1] turned out to be 27%; in experiment [2], 30%.
As for `O=C(O)c1cc(Cl)c(Nc2ccc([N+](=O)[O-])cc2)c(Cl)c1`, the values for the Formation in [1], in [2] and in experiment [3] were 33%, 40% and 75%, respectively. The figures for the Tetramer in experiment [14], in [15] and in [16] were more than 95%, 93% and 90%, respectively. Also, the Aggregate in experiment [15] came to 7%; in [16], 10%.
As for `CC(C)c1ccccc1Nc1c(Cl)cccc1Cl`, the figures for the Formation in experiment [1], in experiment [2] and in experiment [3] were 80%, 85% and 90%, respectively.
Take `COC(=O)Cc1ccccc1Nc1c(Cl)cccc1Cl`: the Formation was determined as 90% in experiment [1], 78% in [2] and 90% in experiment [3].
Regarding `O=C(O)Cc1ccccc1Nc1cc(Cl)cc(Cl)c1`, the Formation in experiment [1] was 27%; in [2], 30%; in experiment [3] it was 53%. The figures for the Tetramer in experiment [10], in experiment [11] and in experiment [12] were more than 95%, more than 95% and 76%, respectively. Besides, the Aggregate in [13] was 24%.
Turning to `OCCc1ccccc1Nc1c(Cl)cccc1Cl`, the Formation in experiment [1] stood at 62%; in [2] it was 60%; in [3] it was 90%.
In the case of `ClCCc1ccccc1Nc1c(Cl)cccc1Cl`, the Formation worked out at 70% in experiment [1], 75% in [2] and 90% in experiment [3].
In the case of `NC(=O)Cc1ccccc1Nc1c(Cl)cccc1Cl`, the Formation in [1] amounted to 67%; in experiment [2] it was 65%.
